1 compound from ChEMBL document CHEMBL5543124, “Lead Compound Development of SRC-3 Inhibitors with Improved Pharmacokinetic Properties and Anticancer Efficacy” (J Med Chem, 2024) can be followed below.

Data set [1] deals with Prostate cancer organoid. Put plainly: Antitumor activity against patient derived Prostate cancer PDX organoid assessed as reduction in organoid formation measured after 2 weeks. The data set is classed as functional, tissue-based. The following applies: Homo sapiens. The essentials:
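Single cells from prostate cancer PDX tumors (collagenase I/III digest); 20000 cells embedded in collagen gel and cultured overnight, then treated or vehicle for 14 days with at least 5 wells per dose. Organoids imaged and counted on day 14; groups compared by Student t test.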

Data set [2] in a line: AUC (0 to t) in CD-1 mouse at 1 mg/kg,iv administration measured upto 48 hrs by LC-MS/MS analysis. The data set is classed as ADME, organism-based. The following applies: in vivo. The procedure, abridged:
(§1)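 Single intravenous bolus in ICR male mice (n = 3, 6 weeks); dosing solution 0.5 mg/mL in 20% DMSO, 16% PEG, 4% dextrose in PBS. Tail-vein blood (10 μL) taken at 2, 5, 15, 30 min and 1, 2, 4, 8, 24, 48 h. Plasma quantified by LC-MS/MS against a 0.5–1000 ng/mL calibration; parameters from non-compartmental analysis.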

A short description of data set [3]: Half life in human liver microsomes at 1 uM incubated for 30 mins in presence of NADPH by LC-MS/MS analysis. Format: ADME, Microsome. Particulars: 0.5 h. The essentials:
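Human liver microsomes (1 mg/mL final) in 100 mM phosphate buffer with or without NADPH; compound at 1 μM final, 37 °C. Samples taken at 0, 5, 10, 20, 30 min (0 and 30 min without NADPH), quenched with cold acetonitrile containing internal standards, analysed by LC-MS/MS; verapamil as control.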

For data set [4], the system named is PANC-1. Briefly: Cytotoxicity against human PANC-1 cells mediated with siRNA control assessed as inhibition of cell growth incubated for 72 hrs by MTT assay. The data set is classed as functional, cell-based. The following applies: PANC-1, 72 h. The procedure, abridged:
(§2)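 PANC-1 cells with stable lentiviral shRNA knockdown of SRC-3 or control shRNA; SRC-3 levels checked by western blot. Cells treated with a dose series for 72 h and viability read by MTT.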
In general terms: Formazan colour is commonly taken as a measure of viable cells.

Data set [5] can be described thus: Tmax in CD-1 mouse at 1 mg/kg,iv administration measured upto 48 hrs by LC-MS/MS analysis. Particulars: in vivo. Format: ADME, organism-based. The procedure, abridged: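 Male ICR mice (n=3, 6 weeks) given 1 mg/kg i.v. from a 0.5 mg/mL solution in 20% DMSO/16% PEG/4% dextrose in PBS. Tail-vein blood (10 μL) drawn at 2, 5, 15 and 30 min and at 1, 2, 4, 8, 24 and 48 h. Plasma quantified by LC-MS/MS against 0.5–1000 ng/mL calibration standards with QC samples. Parameters from non-compartmental analysis.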

Data set [6] deals with MDA-MB-468. Put plainly: Cytotoxicity against human MDA-MB-468 cells assessed as inhibition of cell growth preincubated for 3 to 6 hrs followed by compound washout and incubated for 72 hrs by MTT assay. The data set is classed as functional, cell-based. The following applies: time 3-6 hrs. The procedure, abridged:
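MDA-MB-468 cells (RPMI 1640, 5% FBS) exposed to compound for varying durations, washed with PBS, then kept in culture to a total of 72 h. Viability read by MTT; EC50 and EC90 determined at each exposure time.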

A short description of data set [7]: Cmax in CD-1 mouse at 1 mg/kg,iv administration measured upto 48 hrs by LC-MS/MS analysis. Format: ADME, organism-based. The following applies: in vivo. The essentials:
as §1

The target in data set [8] is 5-hydroxytryptamine receptor 2B (Homo sapiens, UniProt P41595). Put plainly: Antagonist activity at HTR2B (unknown origin) by calcium flux assay. Format: toxicity. The essentials: (§3)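 Tested in a commercial off-target safety screening panel of 78 targets. Values reported as RC50, taken as IC50 except for agonist mode, where RC50 is EC50.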
Sequence of 5-hydroxytryptamine receptor 2B (P41595 whole entry): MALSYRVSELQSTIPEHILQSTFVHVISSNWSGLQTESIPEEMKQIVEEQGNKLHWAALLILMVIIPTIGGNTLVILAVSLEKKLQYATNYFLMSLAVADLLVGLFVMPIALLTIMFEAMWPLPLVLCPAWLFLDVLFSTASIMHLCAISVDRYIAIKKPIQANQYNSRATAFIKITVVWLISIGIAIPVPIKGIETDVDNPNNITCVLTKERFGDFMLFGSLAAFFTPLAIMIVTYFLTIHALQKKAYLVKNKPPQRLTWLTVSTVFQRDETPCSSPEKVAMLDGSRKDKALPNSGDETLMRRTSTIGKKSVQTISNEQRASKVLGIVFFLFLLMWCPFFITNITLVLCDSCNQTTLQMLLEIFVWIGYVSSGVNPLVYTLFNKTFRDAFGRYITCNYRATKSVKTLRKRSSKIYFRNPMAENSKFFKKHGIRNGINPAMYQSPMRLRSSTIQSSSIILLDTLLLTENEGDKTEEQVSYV
The test system of data set [9] is MDA-PCa-118b. Briefly: Antitumor activity against patient derived MDA-PCa-118b cells xenografted in SCID mouse assessed as reduction in bone metastasis at 10 mg/kg,ip administration measured after 4 weeks by X-ray imaging analysis. The data set is classed as functional, organism-based. The following applies: Homo sapiens. The essentials:
(§4)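 AR-PDX 118b cells (1×10^5) injected via intra-femoral artery in male SCID mice (8–9 weeks). After 2 weeks, 10 mg/kg/day ip or vehicle for 4 weeks (n = 9/group). X-ray imaging every two weeks. At the end, femurs CT-scanned (5 per group) with 3D-reconstruction tumor size, and H&E histology used for tumor/femur area ratio.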
A general note: A xenograft is tissue or cells of one species grown in another, often human tumour cells in immunodeficient mice.

Data set [10] has as its target T1, Endothelin-1 receptor (Homo sapiens, UniProt P25101).
T1 sequence (P25101 whole entry): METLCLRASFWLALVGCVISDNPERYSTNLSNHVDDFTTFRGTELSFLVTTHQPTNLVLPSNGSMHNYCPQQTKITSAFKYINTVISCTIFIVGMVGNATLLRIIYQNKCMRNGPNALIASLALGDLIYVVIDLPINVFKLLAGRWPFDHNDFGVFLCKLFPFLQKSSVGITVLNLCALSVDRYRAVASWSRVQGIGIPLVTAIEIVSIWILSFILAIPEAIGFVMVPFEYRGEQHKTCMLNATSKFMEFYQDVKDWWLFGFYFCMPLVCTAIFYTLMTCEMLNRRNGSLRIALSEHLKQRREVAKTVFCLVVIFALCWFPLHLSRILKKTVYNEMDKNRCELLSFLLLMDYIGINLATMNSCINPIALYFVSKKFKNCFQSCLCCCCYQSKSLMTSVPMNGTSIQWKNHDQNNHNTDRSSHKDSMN
Put plainly: Antagonist activity at EDNRA (unknown origin) by calcium flux assay. The data set is classed as toxicity. The procedure, abridged: as §3
Background: Calcium flux is commonly read through the fluorescence of an indicator in the cells.

Data set [11] can be described thus: Oral bioavailability in CD-1 mouse at 10 mg/kg administration measured upto 48 hrs by LC-MS/MS analysis. Format: ADME, organism-based. The following applies: in vivo.
The subject of data set [12] is MDA-PCa-118b. Briefly: Antitumor activity against patient derived MDA-PCa-118b cells xenografted in SCID mouse assessed as reduction in tumor burden in femur at 10 mg/kg,ip administration measured after 4 weeks by CT imaging analysis. The data set is classed as functional, organism-based. The following applies: Homo sapiens. The essentials: as §4
Data set [13] concerns PANC-1. Put plainly: Cytotoxicity against SiRNA mediated SRC-3.1 knockdown human PANC-1 cells assessed as inhibition of cell growth incubated for 72 hrs by MTT assay. Format: functional, cell-based. The following applies: PANC-1, 72 h. The essentials:
as §2

Data set [14] addresses Voltage-gated inwardly rectifying potassium channel KCNH2 (Homo sapiens, UniProt Q12809). Put plainly: Inhibition of hERG transfected in HEK293 cells at 10 uM by patch clamp assay. The data set is classed as toxicity, cell-based. Particulars: hek293, 10 µM.
Data set [15] addresses T1, Endothelin-1 receptor. Briefly: Agonist activity at EDNRA (unknown origin) by calcium flux assay. The data set is classed as toxicity. The procedure, abridged:
as §3

For data set [16], the target named is Nuclear receptor coactivator 3 (Homo sapiens) (UniProt Q9Y6Q9). Put plainly: Inhibition of recombinant His-tagged SRC-3 (unknown origin) expressed in baculovirus assessed as reduction in recruitment of SRC-3 in ER complex at 0.15 uM incubated for 30 mins by pull-down based western blotting analysis. The essentials: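 Purified baculovirus-expressed His-SRC-3-flag (0.1 μg) preincubated with compound or vehicle for 30 min on ice. Then 0.1 μg recombinant ERα and His-p300 plus ERE-containing DNA oligo and 1 μM 17β-estradiol added, 1 h on ice. ER complexes immunoprecipitated with anti-ERα antibody; SRC-3 and p300 detected by western blot.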
Sequence of Nuclear receptor coactivator 3 (Homo sapiens) (Q9Y6Q9 2-1424 limits assumed): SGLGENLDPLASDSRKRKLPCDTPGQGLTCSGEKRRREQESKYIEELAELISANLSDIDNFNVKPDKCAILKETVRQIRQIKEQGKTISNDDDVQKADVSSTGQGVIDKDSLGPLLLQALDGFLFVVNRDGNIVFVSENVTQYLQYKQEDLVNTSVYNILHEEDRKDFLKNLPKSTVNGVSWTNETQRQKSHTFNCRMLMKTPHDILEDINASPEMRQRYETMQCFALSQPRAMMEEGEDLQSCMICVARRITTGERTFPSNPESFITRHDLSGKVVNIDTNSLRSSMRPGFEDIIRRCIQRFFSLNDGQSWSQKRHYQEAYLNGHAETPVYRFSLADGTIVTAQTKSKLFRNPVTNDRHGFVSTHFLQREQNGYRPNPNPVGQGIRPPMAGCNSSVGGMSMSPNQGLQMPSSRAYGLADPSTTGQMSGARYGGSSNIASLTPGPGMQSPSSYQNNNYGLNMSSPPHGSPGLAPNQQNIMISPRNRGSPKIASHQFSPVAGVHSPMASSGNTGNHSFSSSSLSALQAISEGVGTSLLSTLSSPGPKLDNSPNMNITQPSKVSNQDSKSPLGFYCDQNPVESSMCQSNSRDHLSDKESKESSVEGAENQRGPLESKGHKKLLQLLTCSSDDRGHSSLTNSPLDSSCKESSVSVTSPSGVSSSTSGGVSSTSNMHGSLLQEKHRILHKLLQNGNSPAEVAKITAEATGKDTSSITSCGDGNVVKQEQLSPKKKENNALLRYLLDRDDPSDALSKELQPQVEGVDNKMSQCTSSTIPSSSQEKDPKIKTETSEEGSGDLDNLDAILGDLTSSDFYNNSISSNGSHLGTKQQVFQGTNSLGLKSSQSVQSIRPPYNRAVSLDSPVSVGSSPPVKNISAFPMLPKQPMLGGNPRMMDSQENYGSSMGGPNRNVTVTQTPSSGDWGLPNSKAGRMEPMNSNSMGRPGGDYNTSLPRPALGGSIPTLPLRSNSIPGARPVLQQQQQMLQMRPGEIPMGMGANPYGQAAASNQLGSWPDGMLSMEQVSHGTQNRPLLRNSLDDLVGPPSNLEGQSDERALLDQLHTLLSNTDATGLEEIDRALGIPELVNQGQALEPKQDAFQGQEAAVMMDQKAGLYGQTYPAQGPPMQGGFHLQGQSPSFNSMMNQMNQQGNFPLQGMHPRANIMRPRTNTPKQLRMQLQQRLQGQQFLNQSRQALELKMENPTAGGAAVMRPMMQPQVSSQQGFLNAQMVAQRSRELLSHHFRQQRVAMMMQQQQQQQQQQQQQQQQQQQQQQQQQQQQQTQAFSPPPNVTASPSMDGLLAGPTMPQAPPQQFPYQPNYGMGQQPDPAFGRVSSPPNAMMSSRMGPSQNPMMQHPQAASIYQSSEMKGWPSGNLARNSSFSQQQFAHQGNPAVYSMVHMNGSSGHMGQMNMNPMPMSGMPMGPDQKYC

The subject of data set [17] is PANC-1. Put plainly: Cytotoxicity against human PANC-1 cells assessed as inhibition of cell growth incubated for 72 hrs by MTT assay. The following applies: PANC-1, 72 h. Format: functional, cell-based. The procedure, abridged:
(§5)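 Cells seeded and grown to 70–80% confluence, then exposed for 72 h to a titration series (0.2–1000 nM). Viability read by MTT relative to untreated cells, with 6 replicates per concentration. IC50 fitted with a Hill-slope model.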

In data set [18] the test system is MDA-MB-468. Briefly: Cytotoxicity against human MDA-MB-468 cells assessed as inhibition of cell growth incubated for 72 hrs by MTT assay. The following applies: MDA-MB-468, 72 h. The data set is classed as functional, cell-based. The procedure, abridged:
as §5

Active and inactive are the calls of the source. No cut-off for these calls is given here.

Sequence of Voltage-gated inwardly rectifying potassium channel KCNH2 (Q12809 whole entry): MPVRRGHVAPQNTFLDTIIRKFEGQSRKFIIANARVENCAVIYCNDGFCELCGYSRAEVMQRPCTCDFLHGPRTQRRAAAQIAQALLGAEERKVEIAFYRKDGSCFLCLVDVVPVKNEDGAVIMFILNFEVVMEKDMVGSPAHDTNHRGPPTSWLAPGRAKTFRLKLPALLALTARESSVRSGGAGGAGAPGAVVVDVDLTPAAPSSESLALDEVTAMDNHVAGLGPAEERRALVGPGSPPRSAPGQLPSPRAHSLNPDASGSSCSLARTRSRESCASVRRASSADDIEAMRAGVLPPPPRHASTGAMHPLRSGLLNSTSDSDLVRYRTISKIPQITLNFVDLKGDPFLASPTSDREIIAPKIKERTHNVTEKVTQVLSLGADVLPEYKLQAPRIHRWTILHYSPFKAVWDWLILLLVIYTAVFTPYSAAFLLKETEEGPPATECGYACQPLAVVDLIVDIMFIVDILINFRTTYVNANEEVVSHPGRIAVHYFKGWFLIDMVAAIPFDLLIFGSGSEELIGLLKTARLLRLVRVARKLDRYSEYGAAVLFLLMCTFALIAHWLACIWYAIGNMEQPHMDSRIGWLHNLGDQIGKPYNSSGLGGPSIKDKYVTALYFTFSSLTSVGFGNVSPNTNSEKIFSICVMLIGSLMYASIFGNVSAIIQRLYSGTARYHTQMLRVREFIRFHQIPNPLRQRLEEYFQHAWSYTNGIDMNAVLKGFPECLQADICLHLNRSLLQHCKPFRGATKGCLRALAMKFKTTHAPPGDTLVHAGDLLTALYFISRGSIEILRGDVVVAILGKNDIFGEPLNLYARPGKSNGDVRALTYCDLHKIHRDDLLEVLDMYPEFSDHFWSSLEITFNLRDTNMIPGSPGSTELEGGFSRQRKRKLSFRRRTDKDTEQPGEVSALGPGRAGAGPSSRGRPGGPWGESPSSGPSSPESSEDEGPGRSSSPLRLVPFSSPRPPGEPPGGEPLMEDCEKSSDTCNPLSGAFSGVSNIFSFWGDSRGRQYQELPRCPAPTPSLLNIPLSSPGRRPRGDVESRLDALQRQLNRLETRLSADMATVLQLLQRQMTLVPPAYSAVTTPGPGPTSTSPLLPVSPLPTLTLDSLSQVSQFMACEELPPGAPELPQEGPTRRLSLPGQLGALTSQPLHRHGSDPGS

For orientation: IC50 means the concentration at which inhibition is half-maximal. Broadly, the Tmax is the time from dosing to the highest level. What is called Cmax is the peak of the concentration-time curve. As usually defined, the EC50 is the concentration that produces a half-maximal response. As to `C/C(=N\N=c1/[nH]c2cc(F)c(F)cc2n1C)c1ccc(F)cn1`, the result in data set [1], in data set [6], in data set [9] and in [12] was Active. Also, the AUCt in [2] stood at 737 ng·h/mL. The t1/2 in data set [3] worked out at 8.49 min. In addition, the IC50 in data set [4] turned out to be 25.2 nM; in data set [8] it was 4100 nM; in [10] it was 4000 nM; in data set [13], 147 nM; in data set [17], 29 nM; in data set [18], 15 nM. In [5], the Tmax is 1.98 min. Also, the maximum concentration (Cmax) in [7] worked out at 1066 ng/mL. Moreover, in [11], the F stood at 24.6%. Further, the “inhibition (INH)” value in data set [14] was “Active”. Moreover, in [15], the EC50 came to 6400 nM. For the same compound, the inhibition entry in data set [16] was “Active”.
